Assay results as given in ChEMBL document CHEMBL1134609, “Dinuclear alkyldiamine platinum antitumor compounds: a structure-activity relationship study” (J Med Chem, 2001).

How the values were obtained:
L1210/2 = experiment: Cytotoxicity in cisplatin-resistant L1210/2 cell lines; format: functional, cell-based, Mus musculus
Procedure, shortened: (§1)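 Murine leukemia L1210/0 (wild-type) or L1210/2 (cisplatin-resistant) cells in McCoy's 5a + 10% FCS with penicillin/streptomycin; 5 × 10⁴ cells/mL pre-cultured 24 h at 37 °C, 5% CO2. Then treated with at least three platinum concentrations (fresh water stocks diluted in medium). Cells counted in a counting chamber after 72 h. IC50 = concentration reducing growth to 50% of control; each concentration tested in ≥2 independent experiments.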

L1210 = experiment: Cytotoxicity against L1210/0 cell line of murine leukemia; format: functional, cell-based, Mus musculus; procedure, shortened: as §1
[1] = Resistance factor was determined using the ratio of cytotoxicity of both the cell lines; format: functional

Row | Sequence | IC50 (L1210/2) [µM] | IC50 (L1210) [µM] | RF [1]
1 | CISPLATIN [listing 1 of 2 here] | 4.6 | 1.5 | 
2 | CISPLATIN [listing 2 of 2 here] |  |  | 3.1
3 | TRANSPLATIN [listing 1 of 2 here] | 22 | 15.7 | 
4 | TRANSPLATIN [listing 2 of 2 here] |  |  | 1.4
